Rows were chosen to be rich in hits. Some 1.9% of all compounds tested hit in one or more screens of this group.
CHRM5 antagonist: human M5 muscarinic receptor antagonists, primary screen, CHO cells, Fluo-8 calcium fluorescence; CHO-hM5 cells, ACh EC80; Muscarinic acetylcholine receptor M5 (Homo sapiens), P08912; inhibition, % at 3 µM; 360,000 tested, 0.59% active;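 active means inhibition above a per-plate cutoff, the mean of that plate's test compounds plus 3 SD, cut at about 27% in these data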;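 further: 0% = acetylcholine EC80 with DMSO and 100% = DMSO without agonist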
M5 PAM: human M5 muscarinic receptor positive allosteric modulators, primary screen, CHO-K1 cells, Fluo-8 calcium fluorescence; Muscarinic acetylcholine receptor M5 (Homo sapiens), P08912; CHO-K1 hM5, ACh EC20 PAM; 0% = ACh EC20, 100% = ACh EC100; activation, % at 3 µM; 360,000 tested, 0.3% active; AID 624038, 2012;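 active means activation above the run cutoff, the mean activation of all test compounds plus 3 SD, cut at about 18% in these data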
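Assay system – human M5 receptor in CHO-K1 cells · Read-out – % activation, ACh-normalized · Technique – Fluo-8 calcium fluorescence · Dosing – single-point, 3 µM nominal · Incubation – Fluo-8 loading 80 min at 37 °C plus 30 min room temperature · Repeats – singlicate, one well per test compound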
M5 ag: human M5 muscarinic receptor agonists, primary screen, CHO-K1 cells, Fluo-8 calcium fluorescence | CHO-K1 hM5 cells; 0% DMSO wells, 100% maximal acetylcholine response | Muscarinic acetylcholine receptor M5 (Homo sapiens), P08912 | activation, % at 3 µM | 360,000 tested, 0.19% active;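 active means activation above the run's mean over test compounds plus 3 SD, cut at about 23% in these data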;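 further: signal is peak over basal fluorescence ratio across the kinetic read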
M4 PAM: human M4 muscarinic receptor positive allosteric modulators, primary screen, CHO-K1 cells, Fluo-8 calcium fluorescence | Muscarinic acetylcholine receptor M4 (Homo sapiens), P08173 | CHO-K1 hM4/Gqi5, ACh EC20; 0% = ACh EC20, 100% = maximal ACh | activation, % at 3 µM | 360,000 tested, 0.4% active | AID 624126, 2012;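 active means activation above its plate's cutoff, the mean activation of sample wells plus 3 SD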
Target sequence (P08173 whole entry, looked up): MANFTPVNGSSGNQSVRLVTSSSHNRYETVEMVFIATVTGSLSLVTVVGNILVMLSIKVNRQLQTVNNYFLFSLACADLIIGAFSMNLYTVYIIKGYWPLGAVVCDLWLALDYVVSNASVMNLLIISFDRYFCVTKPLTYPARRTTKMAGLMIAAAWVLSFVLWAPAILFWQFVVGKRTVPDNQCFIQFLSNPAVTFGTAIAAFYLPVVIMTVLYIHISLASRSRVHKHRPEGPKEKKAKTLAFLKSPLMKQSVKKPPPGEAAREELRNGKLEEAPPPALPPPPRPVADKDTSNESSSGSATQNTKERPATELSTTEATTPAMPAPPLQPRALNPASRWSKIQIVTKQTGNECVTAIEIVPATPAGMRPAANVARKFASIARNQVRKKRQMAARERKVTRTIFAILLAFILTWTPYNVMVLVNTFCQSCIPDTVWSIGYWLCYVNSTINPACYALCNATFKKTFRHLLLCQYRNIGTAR
CHRM4 antagonist: human M4 muscarinic receptor antagonists, primary screen, CHO cells, Fluo-8 calcium fluorescence. CHO-hM4 cells, ACh EC80. Muscarinic acetylcholine receptor M4 (Homo sapiens), P08173. 360,000 tested, 0.73% active. inhibition, % at 3 µM;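 active means inhibition above its plate's cutoff, the mean inhibition of sample wells plus 3 SD, cut at about 27% in these data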;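 further: 0% = acetylcholine EC80 with DMSO and 100% = DMSO without agonist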
M4 ag: human M4 muscarinic receptor agonists, primary screen, CHO-K1 cells, Fluo-8 calcium fluorescence; activation, % at 3 µM; CHO-K1 hM4/Gqi5; vehicle 0%, full acetylcholine response 100%; 360,000 tested, 0.14% active; AID 624127, 2012; Muscarinic acetylcholine receptor M4 (Homo sapiens), P08173;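 active means activation above the run mean over all test wells plus 3 SD, cut at about 32% in these data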;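 further: peak over basal fluorescence ratio per well then scaled between controls; 0% = DMSO wells and 100% = acetylcholine at EC100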
* = called active by the depositor.

SMILES | CHRM5 antagonist | M5 PAM | M5 ag | M4 PAM | CHRM4 antagonist | M4 ag
COc1ccc(NC(=O)Cc2ccccc2)cn1 | 1 | 4 | -2 | 0 | 0 | 4
Cc1ccc(CS(=O)(=O)CCC(=O)NCCC2=CCCCC2)cc1 | 5 | 10 | -3 | 7 | 4 | 1
CCOc1ccc(NS(=O)(=O)c2ccc(NC(=S)NC(=O)C(C)C)cc2)cc1 | 6 | 1 | 12 | 0 | 0 | 7
CCOC(=O)c1cccc(NC(=O)CN2CCN(c3ccc(OC)cc3)CC2)c1 | -13 | 5 | 1 | 2 | 15 | -3
O=C(Nc1ccccc1)Nc1ccccc1NS(=O)(=O)c1cccs1 | 3 | -15 | 8 | -6 | -17 | 13
COc1cc2c3c(c1)/C(=C1/SC(NC(C)=O)=NC1=O)C(=O)N3C(C)(C)C=C2C | 11 | -2 | -2 | -2 | 15 | 0
NNC1=N[C@H]2CS(=O)(=O)C[C@H]2S1 | -2 | 9 | -1 | 24* | -5 | 1
CSc1ccccc1NC(=O)CN1CCCCC1C (stereo not drawn) | 35* | -17 | -7 | -1 | 10 | -1
CN1CCN(C(=O)/C(=C/c2ccc(N(C)C)cc2)NC(=O)c2ccccc2)CC1 | 17 | -5 | -3 | -2 | 9 | 2
Cc1cn(C(C)C)c(=O)n(-c2ccccc2)c1=O | 1 | 3 | 2 | 2 | 5 | 0
Cc1c(C(c2ccccc2O)c2c(C)n(C)n(-c3ccccc3)c2=O)c(=O)n(-c2ccccc2)n1C | 5 | 6 | 0 | 13 | -2 | 1
CCOC(=O)C1CCC(CNCc2ccccc2C)CC1 (stereo not drawn) | 0 | -8 | -17 | -24 | 34* | 2
CCC(C)Sc1cccc(-c2nc3ccc(C)cn3c2NCc2ccccc2)c1 (stereo not drawn) | 23 | -26 | 0 | -8 | 47* | 13
O=C(NCCN1CCOCC1)c1ccc2ccccc2n1 | -7 | 2 | 1 | 9 | -4 | 1
O=c1cc2oc3cc(O)c(O)cc3c(-c3ccccc3O)c-2cc1O | 14 | -7 | 10 | -10 | 5 | 24
Cc1ccccc1C(=O)Nc1nnc(-c2cccnc2)o1 | -13 | 16 | 4 | 25 | -7 | 3
Cc1cc(SCC(=O)c2cccs2)n2nc(C)c(-c3ccc(Cl)cc3)c2n1 | 9 | 13 | 4 | 23* | -3 | 1
COC(=O)Cn1c(=O)n(CCc2ccccc2)c(=O)c2c3c(sc21)CCCC3 | 22 | -16 | -8 | -32 | 30* | -3
COc1ccc(OC)c(-c2c3cc(O)c(=O)cc-3oc3cc(O)c(O)cc23)c1 | 12 | -13 | 55* | -17 | 13 | 60*
CC1=CC(C)(C)N(C(=O)CNC2CCCCC2)c2cc(C)ccc21 | 40* | -33 | -13 | -25 | 47* | 1
Cc1cc(C)c(C#N)c(SCC(=O)c2cccs2)n1 | 7 | -7 | -6 | 75* | 37* | 5
O=C(CNC(=O)N1CC(=O)Nc2ccccc21)NCCc1cccc(F)c1 | -4 | 6 | -2 | 19* | -8 | 1
COc1ccc(NC2=CC(c3cccc(OC)c3)N(c3ccc(OC)cc3)C2=O)cc1 (stereo not drawn) | 50* | -8 | 7 | 0 | 24 | 2
CC(=O)NCCC(=O)NCc1ccc(F)cc1 | -12 | -9 | 1 | 22* | 1 | 1
CC1CCCCC1NC(=O)CN1C(=O)NC(C)(c2cc(F)ccc2F)C1=O (stereo not drawn) | -4 | 6 | 1 | 10 | -16 | 2
SMILES | CHRM5 antagonist | M5 PAM | M5 ag | M4 PAM | CHRM4 antagonist | M4 ag
Cc1nnc(SCC(=O)N2CCCCC2)n1CC1CCCO1 (stereo not drawn) | 4 | 3 | -3 | -4 | 3 | 0
Cc1cc(Br)cn2c(Cc3ccccc3C(F)(F)F)c(-c3cccc(Br)c3)nc12 | -2 | 2 | -3 | 4 | -5 | 0
CC(=O)OCC(=O)N1N=C(c2ccc3ccccc3c2)CC1c1ccccc1 (stereo not drawn) | -10 | 3 | 2 | 3 | -5 | 2
CCOC(=O)Cn1c2c(c(=N)c3ccccc31)CCC2 | 5 | 19* | -2 | 12 | -15 | 0
CC(OC(=O)CN1C(=O)NC2(CCCCC2C)C1=O)c1ccccc1 (stereo not drawn) | 9 | 0 | 7 | 5 | -4 | 4
O=C(COc1ncnc2ccc(Br)cc12)NC1CCCC1 | -4 | 4 | 3 | 25* | -11 | 2
Cc1ccc(C(C)n2cc(C(=O)NCc3cccnc3)nn2)cc1 (stereo not drawn) | -6 | 18* | 5 | 11 | -6 | 3
CCN(C(=O)c1ccc(=O)[nH]c1)c1c(N)n(Cc2ccccc2)c(=O)[nH]c1=O | 15 | 0 | 0 | 22* | 5 | 1
Cc1nc(C)c(C(=O)N2CCCC(C(=O)c3ccc4ccccc4c3)C2)s1 (stereo not drawn) | 11 | -4 | 1 | -7 | -5 | 9
CC1=CC(C)(C)N2C(=O)C(=O)c3cc(OC(=O)c4ccco4)cc1c32 | 9 | -12 | 36* | -11 | -1 | 20
CCN(C(=O)CSc1nncs1)c1c(N)n(Cc2ccccc2)c(=O)[nH]c1=O | -7 | 29* | -2 | 2 | -17 | 1
CN1/C(=C/C(=O)CSc2ccccc2C(=O)O)C(C)(C)c2ccccc21 | -1 | 6 | -2 | -5 | -1 | 1
Cc1ccc(-c2nn(CCC(=O)O)cc2/C=C\C(=O)c2ccc(Br)cc2)cc1 | -1 | 23* | -3 | 19* | -16 | 1
CC(C)c1ccccc1OCCCCCN1CCOCC1 | 6 | -26 | -18 | -13 | 32* | 1
O=C1NC2C(NC(=O)N2C2CCCCC2)N1C1CCCCC1 (stereo not drawn) | -4 | 0 | 1 | -2 | 8 | 1
CN1CCC2(CC1)N=C(c1ccc(F)cc1)C(=S)N2C(=O)c1ccccc1 | 40* | -19 | -8 | 6 | -1 | 2
COc1cc(C(=O)Nc2scc(-c3ccccc3)c2C(=O)O)cc(OC)c1OC | 4 | 1 | -1 | 1 | 0 | 3

Source: PubChem (The Scripps Research Institute Molecular Screening Center)
